# Results published in ChEMBL document CHEMBL4765454, “Betulinic acid derived amides are highly cytotoxic, apoptotic and selective” (Eur J Med Chem, 2020).
# pEC50: −log10 of the molar value. Calls of active or inactive are those of the source. The calls are words filed in the database; no cut-off is given here.
# Experiments:
# [1] = tested on: A-375; experiment: Cytotoxicity against human A-375 cells assessed as reduction in cell viability incubated for 72 hrs by SRB assay; format: functional, cell-based; conditions: Homo sapiens, A-375, 72 h; read-out: EC50
# [2] = tested on: HT-29; experiment: Cytotoxicity against human HT-29 cells assessed as reduction in cell viability incubated for 72 hrs by SRB assay; format: functional, cell-based; conditions: Homo sapiens, HT-29, 72 h; read-out: EC50
# [3] = tested on: MCF7; experiment: Cytotoxicity against human MCF7 cells assessed as reduction in cell viability incubated for 72 hrs by SRB assay; format: functional, cell-based; conditions: Homo sapiens, MCF7, 72 h; read-out: EC50
# [4] = tested on: A2780; experiment: Cytotoxicity against human A2780 cells assessed as reduction in cell viability incubated for 72 hrs by SRB assay; format: functional, cell-based; conditions: Homo sapiens, A2780, 72 h; read-out: EC50
# [5] = tested on: FaDu; experiment: Cytotoxicity against human FaDu cells assessed as reduction in cell viability incubated for 72 hrs by SRB assay; format: functional, cell-based; conditions: Homo sapiens, FaDu, 72 h; read-out: EC50
# [6] = tested on: NIH3T3; experiment: Cytotoxicity against mouse NIH3T3 cells assessed as reduction in cell viability incubated for 72 hrs by SRB assay; format: cell-based; conditions: Mus musculus, NIH3T3, 72 h; read-out: EC50
# [7] = Selectivity ratio of EC50 for mouse NIH3T3 cells to EC50 for human HT-29 cells; format: toxicity; conditions: NIH3T3 cells versus HT-29 cells, read-out: Ratio EC50
# [8] = Selectivity ratio of EC50 for mouse NIH3T3 cells to EC50 for human MCF7 cells; format: toxicity; conditions: NIH3T3 cells versus MCF7 cells, read-out: Ratio EC50
# [9] = Selectivity ratio of EC50 for mouse NIH3T3 cells to EC50 for human A2780 cells; format: toxicity; conditions: NIH3T3 cells versus A2780 cells, read-out: Ratio EC50
# [10] = Selectivity ratio of EC50 for mouse NIH3T3 cells to EC50 for human FaDu cells
# [11] = tested on: A-375; experiment: Induction of apoptosis in human A375 cells assessed as necrotic cells at 4.8 uM measured after 24 hrs by Annexin V-FITC/propidium iodide staining based flow cytometry (reference value: 0.331%); format: functional
# [12] = tested on: A-375; experiment: Induction of apoptosis in human A375 cells assessed as late apoptotic cells at 4.8 uM measured after 24 hrs by Annexin V-FITC/propidium iodide staining based flow cytometry (reference value: 7.352%); format: functional
# [13] = tested on: A-375; experiment: Induction of apoptosis in human A375 cells assessed as viable cells at 4.8 uM measured after 24 hrs by Annexin V-FITC/propidium iodide staining based flow cytometry (reference value: 90.123%); format: functional; conditions: read-out: Activity
# [14] = tested on: A-375; experiment: Induction of apoptosis in human A375 cells assessed as early apoptotic cells at 4.8 uM measured after 24 hrs by Annexin V-FITC/propidium iodide staining based flow cytometry (reference value: 2.194%); format: functional
# [15] = tested on: A-375; experiment: Induction of apoptosis in human A375 cells assessed as necrotic cells at 4.8 uM measured after 48 hrs by Annexin V-FITC/propidium iodide staining based flow cytometry (reference value: 0.547%); format: functional
# [16] = tested on: A-375; experiment: Induction of apoptosis in human A375 cells assessed as late apoptotic cells at 4.8 uM measured after 48 hrs by Annexin V-FITC/propidium iodide staining based flow cytometry (reference value: 5.108%); format: functional
# [17] = tested on: A-375; experiment: Induction of apoptosis in human A375 cells assessed as viable cells at 4.8 uM measured after 48 hrs by Annexin V-FITC/propidium iodide staining based flow cytometry (reference value: 92.723%); format: functional; conditions: read-out: Activity
# [18] = tested on: A-375; experiment: Induction of apoptosis in human A375 cells assessed as early apoptotic cells at 4.8 uM measured after 48 hrs by Annexin V-FITC/propidium iodide staining based flow cytometry (reference value: 1.622%); format: functional
# [19] = tested on: A-375; experiment: Induction of apoptosis in human A375 cells at 4.8 uM measured after 24 hrs by microscopic analysis; format: functional, cell-based
# Outline: (§1)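 A375 cells treated at 3.0, 4.8 or 6.2 µM and inspected by light microscopy after 24 h or 48 h. Cell number and morphology were scored for apoptotic features: shrinkage, strangulation and blebbing.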
# [20] = tested on: A-375; experiment: Induction of apoptosis in human A375 cells assessed as cell shrinkage at 4.8 uM measured after 48 hrs by microscopic analysis; format: functional, cell-based; outline: as §1
# [21] = tested on: A-375; experiment: Induction of apoptosis in human A375 cells assessed as strangulation at 4.8 uM measured after 48 hrs by microscopic analysis; format: functional, cell-based; outline: as §1
# [22] = tested on: A-375; experiment: Induction of apoptosis in human A375 cells assessed as blebbing at 4.8 uM measured after 48 hrs by microscopic analysis; format: functional, cell-based; outline: as §1
# [23] = tested on: A-375; experiment: Cell cycle arrest in human A375 cells assessed as accumulation at subG1 phase measured after 24 hrs by propidium iodide staining based flow cytometry (reference value: 0.46%); format: functional
# [24] = tested on: A-375; experiment: Cell cycle arrest in human A375 cells assessed as accumulation at G1 phase measured after 24 hrs by propidium iodide staining based flow cytometry (reference value: 44.59%); format: functional
# [25] = tested on: A-375; experiment: Cell cycle arrest in human A375 cells assessed as accumulation at S phase measured after 24 hrs by propidium iodide staining based flow cytometry (reference value: 47.46%); format: functional
# [26] = tested on: A-375; experiment: Cell cycle arrest in human A375 cells assessed as accumulation at G2/M phase measured after 24 hrs by propidium iodide staining based flow cytometry (reference value: 7.48%); format: functional
# [27] = tested on: A-375; experiment: Cell cycle arrest in human A375 cells assessed as accumulation at subG1 phase measured after 48 hrs by propidium iodide staining based flow cytometry (reference value: 0.57%); format: functional
# [28] = tested on: A-375; experiment: Cell cycle arrest in human A375 cells assessed as accumulation at G1 phase measured after 48 hrs by propidium iodide staining based flow cytometry (reference value: 57.3%); format: functional
# [29] = tested on: A-375; experiment: Cell cycle arrest in human A375 cells assessed as accumulation at S phase measured after 48 hrs by propidium iodide staining based flow cytometry (reference value: 31.3%); format: functional
# [30] = tested on: A-375; experiment: Cell cycle arrest in human A375 cells assessed as accumulation at G2/M phase measured after 48 hrs by propidium iodide staining based flow cytometry (reference value: 10.83%); format: functional
# [31] = tested on: A-375; experiment: Induction of apoptosis in human A375 cells assessed as necrotic cells at 6.2 uM measured after 24 hrs by Annexin V-FITC/propidium iodide staining based flow cytometry (reference value: 0.331%); format: functional
# [32] = tested on: A-375; experiment: Induction of apoptosis in human A375 cells assessed as late apoptotic cells at 6.2 uM measured after 24 hrs by Annexin V-FITC/propidium iodide staining based flow cytometry (reference value: 7.352%); format: functional
# [33] = tested on: A-375; experiment: Induction of apoptosis in human A375 cells assessed as viable cells at 6.2 uM measured after 24 hrs by Annexin V-FITC/propidium iodide staining based flow cytometry (reference value: 90.123%); format: functional; conditions: read-out: Activity
# [34] = tested on: A-375; experiment: Induction of apoptosis in human A375 cells assessed as early apoptotic cells at 6.2 uM measured after 24 hrs by Annexin V-FITC/propidium iodide staining based flow cytometry (reference value: 2.194%); format: functional
# [35] = tested on: A-375; experiment: Induction of apoptosis in human A375 cells assessed as necrotic cells at 6.2 uM measured after 48 hrs by Annexin V-FITC/propidium iodide staining based flow cytometry (reference value: 0.547%); format: functional
# [36] = tested on: A-375; experiment: Induction of apoptosis in human A375 cells assessed as late apoptotic cells at 6.2 uM measured after 48 hrs by Annexin V-FITC/propidium iodide staining based flow cytometry (reference value: 5.108%); format: functional
# [37] = tested on: A-375; experiment: Induction of apoptosis in human A375 cells assessed as viable cells at 6.2 uM measured after 48 hrs by Annexin V-FITC/propidium iodide staining based flow cytometry (reference value: 92.723%); format: functional; conditions: read-out: Activity
# [38] = tested on: A-375; experiment: Induction of apoptosis in human A375 cells assessed as early apoptotic cells at 6.2 uM measured after 48 hrs by Annexin V-FITC/propidium iodide staining based flow cytometry (reference value: 1.622%); format: functional
# [39] = tested on: A-375; experiment: Induction of apoptosis in human A375 cells at 6.2 uM measured after 24 hrs by microscopic analysis; format: functional, cell-based; outline: as §1
# [40] = tested on: A-375; experiment: Induction of apoptosis in human A375 cells assessed as cell shrinkage at 6.2 uM measured after 48 hrs by microscopic analysis; format: functional, cell-based; outline: as §1
# [41] = tested on: A-375; experiment: Induction of apoptosis in human A375 cells assessed as strangulation at 6.2 uM measured after 48 hrs by microscopic analysis; format: functional, cell-based; outline: as §1
# [42] = tested on: A-375; experiment: Induction of apoptosis in human A375 cells assessed as blebbing at 6.2 uM measured after 48 hrs by microscopic analysis; format: functional, cell-based; outline: as §1
# [43] = Selectivity ratio of EC50 for mouse NIH3T3 cells to EC50 for human A375 cells; format: toxicity; conditions: NIH3T3 cells versus A375 cells, read-out: Ratio EC50
structure (smiles),measurement,setting,value
C=C(C)[C@@H]1CC[C@]2(C(=O)Nc3cccc4ncccc34)CC[C@]3(C)[C@H](CC[C@@H]4[C@@]5(C)C[C@H](OC(C)=O)[C@H](OC(C)=O)C(C)(C)[C@@H]5CC[C@]43C)[C@@H]12,pEC50,[1],5.54
same,pEC50,[2],< 4.52
same,pEC50,[3],5.20
same,pEC50,[4],5.49
same,pEC50,[5],5.46
same,pEC50,[6],< 3.92
same,selectivity ratio,[7],4
same,selectivity ratio,[8],19.2
same,selectivity ratio,[9],37
same,Ratio EC50,[10],34.4
same,Activity,[11],0.749%
same,Activity,[12],10.295%
same,viability at 4.8 µM,[13],80.4%
same,Activity,[14],6.495%
same,Activity,[15],1.342%
same,Activity,[16],12.388%
same,viability at 4.8 µM,[17],67.4%
same,Activity,[18],18.861%
same,Activity,[19],Active
same,Activity,[20],Active
same,Activity,[21],Active
same,Activity,[22],Active
same,Activity,[23],3.53%
same,Activity,[24],37.51%
same,Activity,[25],58.53%
same,Activity,[26],0.43%
same,Activity,[27],11.49%
same,Activity,[28],31.39%
same,Activity,[29],57.06%
same,Activity,[30],0%
C=C(C)[C@@H]1CC[C@]2(C(=O)NCc3ccccc3)CC[C@]3(C)[C@H](CC[C@@H]4[C@@]5(C)C[C@H](OC(C)=O)[C@H](OC(C)=O)C(C)(C)[C@@H]5CC[C@]43C)[C@@H]12,pEC50,[1],5.50
same,pEC50,[2],4.68
same,pEC50,[3],4.95
same,pEC50,[4],5.35
same,pEC50,[5],5.27
same,pEC50,[6],< 4.15
same,selectivity ratio,[7],3.4
same,selectivity ratio,[8],6.2
same,selectivity ratio,[9],15.8
same,Ratio EC50,[10],13
same,Activity,[31],0.667%
same,Activity,[32],7.93%
same,viability at 6.2 µM,[33],81.9%
same,Activity,[34],9.546%
same,Activity,[35],1.449%
same,Activity,[36],20.078%
same,viability at 6.2 µM,[37],34.3%
same,Activity,[38],44.187%
same,Activity,[39],Active
same,Activity,[40],Active
same,Activity,[41],Active
same,Activity,[42],Active
same,Activity,[23],5.98%
same,Activity,[24],63.76%
same,Activity,[25],30.27%
same,Activity,[26],0%
same,Activity,[27],25.69%
same,Activity,[28],52.38%
same,Activity,[29],21.92%
same,Activity,[30],0%
C=C(C)[C@@H]1CC[C@]2(C(=O)O)CC[C@]3(C)[C@H](CC[C@@H]4[C@@]5(C)C=C(O)C(=O)C(C)(C)[C@@H]5CC[C@]43C)[C@@H]12,pEC50,[1],4.86
same,pEC50,[2],4.58
same,pEC50,[3],4.92
same,pEC50,[4],4.98
same,pEC50,[5],4.85
same,pEC50,[6],4.89
same,selectivity ratio,[43],0.9
same,selectivity ratio,[7],0.5
same,selectivity ratio,[8],1.1
same,selectivity ratio,[9],1.2
same,Ratio EC50,[10],0.9
